TAAR1 antag: human TAAR1 antagonism; CHO RD-HGA16 TAAR1, Fluo-8 calcium fluorescence, antagonist; 360,000 compounds, 1.5% hits; inhibition, % at 3 µM; AID 624466; Q96RJ0;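 active = inhibition above a per-plate cutoff, the mean inhibition of test compounds on that plate plus 3 SD, cut at about 49% in these data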
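System: RD-HGA16 CHO cells with stable hTAAR1 and Gα16 | Probe or stimulus: EC80 β-phenethylamine stimulus | Dosing: 3 µM, single point | Times: Dye loading 75 min at 37 °C, then 30 min room temperature | Measured by: Fluo-8 calcium-sensitive fluorescence | Read-out basis: % inhibition of agonist calcium response | Replicates: n of 1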
GPR7 antag: blocks human GPR7 receptor signaling. P48145. GPR7-expressing cells, fluorescence antagonist assay. inhibition, % at 4.4 µM. 290,000 compounds, 1.1% hits; in the data active = inhibition above about 16%, passing the limit was not always enough;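 note: cells stimulated with the agonist NPW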
Target sequence (P48145 whole entry, looked up): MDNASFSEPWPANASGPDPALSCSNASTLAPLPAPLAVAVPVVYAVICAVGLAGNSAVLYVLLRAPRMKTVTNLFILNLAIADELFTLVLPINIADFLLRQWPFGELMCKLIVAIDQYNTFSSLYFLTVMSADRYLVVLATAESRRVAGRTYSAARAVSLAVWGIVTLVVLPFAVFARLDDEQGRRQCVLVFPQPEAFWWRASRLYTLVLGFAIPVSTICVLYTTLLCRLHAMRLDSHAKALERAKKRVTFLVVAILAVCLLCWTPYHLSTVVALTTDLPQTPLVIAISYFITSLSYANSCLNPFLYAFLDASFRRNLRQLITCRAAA
OX1R antag-1: human HCRTR1 antagonism. O43613. CHO/OX1R cells, Fluo-8 calcium fluorescence, orexin A. inhibition, % at 5 µM. 330,000 compounds, 0.43% hits;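 active = inhibition above its plate's threshold, mean inhibition of all tested compounds on the plate plus 3 SD, cut at about 37% in these data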
Target sequence (O43613 whole entry, looked up): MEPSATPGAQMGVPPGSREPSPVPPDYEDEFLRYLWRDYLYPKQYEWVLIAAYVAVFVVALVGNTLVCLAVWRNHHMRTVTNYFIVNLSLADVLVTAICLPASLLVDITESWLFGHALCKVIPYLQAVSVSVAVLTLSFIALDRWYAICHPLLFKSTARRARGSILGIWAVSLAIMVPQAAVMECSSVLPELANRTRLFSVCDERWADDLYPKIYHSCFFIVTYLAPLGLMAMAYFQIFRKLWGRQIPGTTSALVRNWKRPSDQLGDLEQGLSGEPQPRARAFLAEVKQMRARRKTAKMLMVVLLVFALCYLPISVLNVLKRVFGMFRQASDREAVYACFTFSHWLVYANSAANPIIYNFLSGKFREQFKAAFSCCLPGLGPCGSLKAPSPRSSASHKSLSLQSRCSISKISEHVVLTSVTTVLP
OX1R antag-2: OX1R (human) antagonism; OX1R-expressing cells, FRET antagonist read-out; inhibition, % at 6.6 µM; 330,000 compounds, 1.8% hits; O43613; in the data active = inhibition mostly above about 38%, no sharp cut-off; inactive = mostly below about 40%
TAAR1 ag: human TAAR1 agonism. CHO RD-HGA16 TAAR1, Fluo-8 calcium fluorescence; vehicle wells 0%, saturating PEA agonist 100%. 360,000 compounds, 0.99% hits. activation, % at 3 µM. Q96RJ0;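 active = activation above the mean activation of all test compounds in the run plus 3 SD, cut at about 38% in these data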
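test system = CHO RD-HGA16 cells carrying human TAAR1 plus Gα16 | schedule = 17-24 h seeding, 75 min 37 °C dye, 30 min RT | compound dosing = 3 µM single concentration | control set = DMSO and PEA EC100 | replicates = n 1 | signal = Fluo-8 fluorescence, 5 s baseline then 140 s kinetic read | measure = percent activation vs PEA EC100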
CHO parental Ca: signal in parental CHO cells, OX1R antagonist counter-screen; 330,000 compounds, 0.63% hits; inhibition, % at 5.6 µM; AID 463079; parental CHO-K1, ATP-induced calcium, Fluo-8 fluorescence;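 active = inhibition above that plate's mean sample inhibition plus 3 SD, cut at about 26% in these data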
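Assay system: parental CHO cells; Read-out basis: percent inhibition of ATP-evoked calcium rise, normalized to controls; Benchmarks: ATP and no-ATP DMSO wells; Compound dosing: single nominal dose of 5.6 µM per compound; Signal: Fluo-8 calcium dye fluorescence; Also added: ATP as calcium-mobilizing challenge; Repeats: singlicate.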
TAAR1 ag confirm: confirmation of human TAAR1 agonists; CHO RD-HGA16 TAAR1, Fluo-8 calcium fluorescence; scaled: DMSO 0%, maximal phenethylamine 100%; shares compounds with TAAR1 ag; activation, % at 3 µM; 2,400 compounds, 82% hits;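 active = activation above a cutoff set at the run's mean compound activation plus 3 SD, cut at about 39% in these data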
Ga16 ag counter: nonselective agonist in parental cells, TAAR1 agonist counter-screen | shares compounds with TAAR1 ag | CHO-Ga16 parental, Fluo-8 calcium fluorescence; normalized to maximal ATP response, DMSO zero | activation, % at 3 µM | 2,400 compounds, 50% hits;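 active = activation above the run cutoff, the mean activation over all tested wells plus 3 SD, cut at about 12% in these data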
TAAR1 desens: human TAAR1 agonist that also desensitizes the receptor | 2,400 compounds, 46% hits | shares compounds with TAAR1 ag | inhibition, % at 3 µM | CHO RD-HGA16 hTAAR1, Fluo-8 calcium, beta-PEA response inhibition;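 active = inhibition above the run cutoff, the mean inhibition of all test compounds plus 3 SD, cut at about 49% in these data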;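 note: beta-PEA stimulus applied at its EC80; loss of beta-PEA calcium signal after compound pretreatment read as receptor desensitization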
Ga16 nonsel ant: counter-screen for TAAR1 agonists: nonselective Ga16 antagonists; inhibition, % at 3 µM; CHO-Ga16 ATP-induced calcium, Fluo-8 fluorescence; 2,400 compounds, 39% hits; shares compounds with TAAR1 ag;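 active = inhibition above the plate's mean compound inhibition plus 3 SD, computed per plate, cut at about 22% in these data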
Numbers stand for hits; – = inactive; · = no result shown. A selection: hits, their analogues and other compounds. The true share with any hit is near 4.6%.

SMILES	TAAR1 antag	GPR7 antag	OX1R antag-1	OX1R antag-2	TAAR1 ag	CHO parental Ca	TAAR1 ag confirm	Ga16 ag counter	TAAR1 desens	Ga16 nonsel ant
CCCCn1c(N)c(N(CC)C(=O)c2ccc(Cl)c(Cl)c2)c(=O)[nH]c1=O	–	–	–	–	–	–	·	·	·	·
COc1ccc(CCN2CCC(Nc3nc4ccccc4n3Cc3ccc(F)cc3)CC2)cc1	–	–	–	–	59.5	–	53.6	19.6	–	–
O=C(CSc1nc2ccccc2c(=O)n1Cc1ccc(F)cc1)NCc1cccs1	96	–	–	–	95	–	92	52	99	68
Cc1cc(C)n(CCOc2ccc(Cl)cc2Cl)n1	–	–	–	–	–	–	·	·	·	·
O=C(NCc1cccs1)c1cc(-c2ccccc2)on1	–	–	–	–	57.1	–	–	19.4	–	22.6
O=C(O)C1CCCCC1C(=O)NCCCCc1ccccc1 (centres undefined)	–	–	–	–	45.0	–	55.9	–	–	–
Nc1nonc1-n1nnc(C(=O)N/N=C/c2cccc(Cl)c2)c1-c1ccc2c(c1)OCO2	–	–	–	–	–	–	·	·	·	·
COc1ccc(OC)c(NC(=O)N2CCc3ccccc3C2)c1	–	–	–	–	44	–	57	–	–	–
CC(C)(C)CC(C)(C)NCC(O)COc1ccc2c(c1)CCC2 (centres undefined)	–	–	–	–	56.4	–	–	11.7	–	–
O/N=C1\CCCc2ccc(Cl)cc21	–	–	–	–	–	–	·	·	·	·
Clc1cccc(CN2CCN(c3ncc(Cc4ccccc4)cn3)CC2)c1Cl	–	·	·	·	–	·	·	·	·	·
Cc1cccc(C)c1OCC(=O)NC1CC1	–	–	–	–	–	–	·	·	·	·
Cn1c(=O)c(C(=O)NCCO)c(O)c2ccccc21	–	–	–	–	–	–	·	·	·	·
CC(C)=N/N=C(\N)SCc1ccccc1	·	–	–	–	·	–	·	–	·	–
N#CCc1ccc(NS(=O)(=O)c2ccc(C3CCCCC3)cc2)cc1	51.0	–	–	–	51.3	67.7	50.8	23.6	–	34.1
CCCCn1c(N)c(N(CCOC)C(=O)c2ccc(N3CCCC3)c([N+](=O)[O-])c2)c(=O)[nH]c1=O	–	·	–	–	–	–	·	·	·	·
CCOC(=O)C1=C[C@@H](C(C)(C)C)N(S(=O)(=O)c2ccc([N+](=O)[O-])cc2)[C@H]1c1ccccc1Cl	–	·	·	·	–	·	·	·	·	·
O=S1(=O)CCC(N(N=Cc2ccco2)c2ccccc2)C1 (centres undefined)	–	·	·	·	–	·	·	·	·	·
C#CCOCCOCCOCCNc1nc(N2CCN(C(=O)[C@H](CCC(=O)O)n3cc(CN)nn3)CC2)nc(N2CCN(C(=O)[C@H](CCCN=C(N)N)n3cc(C(N)[C@@H](C)CC)nn3)CC2)n1 (some centres undefined)	–	·	–	–	–	–	·	·	·	·
COC(=O)[C@@]12CCCCN1[C@H](c1ccc(-c3cc(C(C)=O)cs3)cc1)[C@H]1C(=O)N(C)C(=O)[C@H]12	–	·	–	–	–	–	·	·	·	·
CN(C1CCCCC1)S(=O)(=O)c1ccc(C(=O)Nc2sc3c(c2C(N)=O)CC(C)(C)NC3(C)C)cc1	–	–	–	–	84.6	–	58.3	38.7	–	34.8
CC1(C(=O)Nc2ccc(Cl)c(Cl)c2)CCN1CCc1ccccc1 (centres undefined)	–	·	·	·	–	·	·	·	·	·
COc1ccc(Nc2cc(C)c3c(O)cccc3n2)cc1	·	–	–	–	·	–	·	–	·	–
C=CC[C@@H](CC(=O)N(CCO)Cc1ccccc1)C(=O)N[C@@H](COC(=O)[C@H](CC=C)CC(=O)OC(C)(C)C)Cc1c[nH]c2ccccc12	–	·	–	–	–	–	·	·	·	·
C[C@H]1CN(C2CCCCC2)C(=O)[C@@H]1CC(=O)Nc1ccc(Br)cc1	–	·	·	·	–	·	·	·	·	·
SMILES	TAAR1 antag	GPR7 antag	OX1R antag-1	OX1R antag-2	TAAR1 ag	CHO parental Ca	TAAR1 ag confirm	Ga16 ag counter	TAAR1 desens	Ga16 nonsel ant
COC(=O)CNC(=O)/C=C/c1cc(Br)ccc1OC	–	–	–	–	–	–	·	·	·	·
Cc1c(C#N)c(O)n(C)c(=O)c1N=Nc1ccc(S(N)(=O)=O)cc1	–	–	·	·	–	·	·	·	·	·
CC1CCCC/C1=N\NC(=S)NCCc1ccccc1 (centres undefined)	–	–	–	–	56.5	–	44.6	–	–	–
COc1ccc(/C=C/C(=O)NC(=S)NNC(=O)c2cccs2)cc1	72.8	–	–	–	100.4	–	68.9	50.8	49.9	40.9
O=C1NC(CCc2ccccc2)C(=O)N1CCOc1cccc(Br)c1 (centres undefined)	–	–	–	–	59.1	–	–	–	–	–
S=C(NCCc1ccccc1)Nc1c(Cl)cccc1Cl	–	–	–	–	67.6	–	78.2	–	80.1	–
CCOC(=O)CC1C(=O)NCCN1C(=O)c1ccc(Cl)cc1Cl (centres undefined)	–	–	–	–	73	–	–	–	–	–
Cc1ccccc1-c1ccc2c(c1)[C@@H]1C[C@H](N(C)CC3CCCCC3)[C@H]([C@H](C)O)CN1CC2	–	·	·	·	–	·	·	·	·	·
N#C/C(=C/c1cn[nH]c1-c1cccc(Br)c1)C(=O)O	–	–	–	–	70.8	–	111.7	51.7	–	–
COc1ccccc1CCNC(=O)C(=O)NCC1OCCN1S(=O)(=O)c1ccccc1 (centres undefined)	–	–	–	–	47.4	–	69.3	–	–	–
CC(=NCCc1ccccc1)C1=C(O)CCC1=O	74	–	–	–	105	–	98	–	73	–
CCCCN=C(C)C1=C(O)CSC1=O	–	–	–	–	–	–	·	·	·	·
O=C(COC(=O)/C=C/c1ccc(OC(F)F)cc1)NCc1cccs1	61.2	–	–	–	82.3	–	–	–	–	–
COc1cc(/C=C/C(=O)OCC(=O)Nc2ccc([N+](=O)[O-])cc2)ccc1O	–	–	–	–	72	–	77	43	58	39
CC1CCN(c2ncnc3c2cnn3Cc2ccc(Cl)cc2)CC1	–	–	–	–	51	–	38	20	–	–
COc1cc2c(cc1OC)C(C(=O)O)C(c1ccc3c(c1)OCO3)N(C)C2=O (centres undefined)	–	·	·	·	–	·	·	·	·	·
COC(=O)c1sccc1NC(=O)Nc1ccccc1Cl	–	–	·	·	–	·	·	·	·	·
C[C@H](CO)N1C[C@H](C)[C@@H](CN(C)C(=O)Nc2ccc(F)cc2)Oc2ccc(NS(C)(=O)=O)cc2C1=O	–	·	–	–	–	–	·	·	·	·
O=C(COc1ccccc1)NC(=S)Nc1cccc2cc(O)ccc12	–	–	–	–	72	–	67	24	49	29
O=C(CN1C(=O)NC(CCc2ccccc2)C1=O)Nc1ccccc1C(F)(F)F (centres undefined)	–	·	–	–	–	–	·	·	·	·
Cc1cccc(NS(=O)(=O)c2ccc(C3CCCCC3)cc2)c1	55.2	–	51.1	–	58.8	47.9	37.5	–	–	36.9

Screening results (PubChem BioAssay)
